Reference: ChEMBL document CHEMBL1142492 (J Med Chem, 2008)

How the values were obtained:
[1] = biological target: Alpha-2A adrenergic receptor (Homo sapiens) (UniProt P08913); assay: Inhibition of human adrenergic alpha2A receptor at 3 uM
[2] = biological target: Serine/threonine-protein kinase STK11 (Homo sapiens) (UniProt Q15831); assay: Inhibition of LKB1 at 3 uM
[3] = biological target: Cyclin-dependent kinase 9 (Homo sapiens) (UniProt P50750); assay: Inhibition of CDK9 at 3 uM
[4] = biological target: Myosin-IIIb (Homo sapiens) (UniProt Q8WXR4); assay: Inhibition of MYO3B at 3 uM
[5] = biological target: Cyclin-dependent kinase 17 (Homo sapiens) (UniProt Q00537); assay: Inhibition of PCTK2 at 3 uM
[6] = biological target: Ephrin type-B receptor 2 (Homo sapiens) (UniProt P29323); assay: Inhibition of EPHB2 at 3 uM
How it was run: (§1)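 Single-concentration kinase panel scoring: each value is the percentage of enzyme activity remaining relative to a DMSO-only control. An activity statistically indistinct from DMSO control was scored "no hit".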

[7] = biological target: Serine/threonine-protein kinase N2 (Homo sapiens) (UniProt Q16513); assay: Inhibition of PKN2 at 3 uM
[8] = biological target: Serine/threonine-protein kinase MRCK beta (Homo sapiens) (UniProt Q9Y5S2); assay: Inhibition of MRCKB at 3 uM
[9] = biological target: Serine/threonine-protein kinase MRCK gamma (Homo sapiens) (UniProt Q6DT37); assay: Inhibition of DMPK2 at 3 uM
[10] = biological target: Serine/threonine-protein kinase Nek6 (Homo sapiens) (UniProt Q9HC98); assay: Inhibition of NEK6 at 3 uM
[11] = biological target: 5-hydroxytryptamine receptor 1A (Homo sapiens) (UniProt P08908); assay: Inhibition of human 5HT1A receptor at 3 uM
How it was run: (§2)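 Counter-screen binding/enzyme panel at single 3 μM, n=2; results as percent inhibition. Species per target as listed (rat NMDA, GABAA sites; human receptors, transporters; rabbit ACE).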

[12] = biological target: Tyrosine-protein kinase ZAP-70 (Homo sapiens) (UniProt P43403); assay: Inhibition of ZAP70 at 3 uM
[13] = biological target: Serine/threonine-protein kinase tousled-like 1 (Homo sapiens) (UniProt Q9UKI8); assay: Inhibition of TLK1 at 3 uM
[14] = organism: Homo sapiens; details: 3 uM
[15] = biological target: Mitogen-activated protein kinase 1 (Homo sapiens) (UniProt P28482); assay: Inhibition of ERK2 at 3 uM; how it was run: as §1
[16] = biological target: Serine/threonine-protein kinase PAK 5 (Homo sapiens) (UniProt Q9P286); assay: Inhibition of PAK7/PAK5 at 3 uM
[17] = biological target: T1, CYP1A2 (Homo sapiens, UniProt P05177); assay: Inhibition of human CYP1A2 at 10 uM; assay type: ADME
T1 sequence (P05177 whole entry): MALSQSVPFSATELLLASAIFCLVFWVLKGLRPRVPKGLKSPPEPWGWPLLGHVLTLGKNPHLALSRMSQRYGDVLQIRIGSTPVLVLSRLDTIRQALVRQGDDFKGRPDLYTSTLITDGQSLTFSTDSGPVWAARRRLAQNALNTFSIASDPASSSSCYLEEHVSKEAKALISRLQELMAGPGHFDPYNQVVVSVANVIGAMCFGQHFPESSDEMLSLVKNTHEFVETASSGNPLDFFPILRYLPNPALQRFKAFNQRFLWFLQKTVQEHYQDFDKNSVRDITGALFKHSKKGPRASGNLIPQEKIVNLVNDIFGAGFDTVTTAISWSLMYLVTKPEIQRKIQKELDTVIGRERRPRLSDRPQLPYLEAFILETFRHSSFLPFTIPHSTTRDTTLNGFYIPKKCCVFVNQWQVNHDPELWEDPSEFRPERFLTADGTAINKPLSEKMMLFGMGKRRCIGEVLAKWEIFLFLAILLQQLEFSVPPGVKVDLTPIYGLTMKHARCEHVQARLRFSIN

[18] = biological target: 5'-AMP-activated protein kinase catalytic subunit alpha-2 (Homo sapiens) (UniProt P54646); assay: Inhibition of AMPKalpha2 at 3 uM
[19] = biological target: Serine/threonine-protein kinase pim-2 (Homo sapiens) (UniProt Q9P1W9); assay: Inhibition of PIM2 at 3 uM
[20] = biological target: Casein kinase I isoform gamma-1 (Homo sapiens) (UniProt Q9HCP0); assay: Inhibition of CSNK1G1 at 3 uM
[21] = organism: Rattus norvegicus; details: 3 uM
[22] = biological target: Tyrosine-protein kinase receptor TYRO3 (Homo sapiens) (UniProt Q06418); assay: Inhibition of TYRO3 at 3 uM
[23] = biological target: Myosin light chain kinase family member 4 (Homo sapiens) (UniProt Q86YV6); assay: Inhibition of SgK085 at 3 uM
[24] = biological target: Serine/threonine-protein kinase PLK3 (Homo sapiens) (UniProt Q9H4B4); assay: Inhibition of PLK3 at 3 uM
[25] = biological target: Serine/threonine-protein kinase D1 (Homo sapiens) (UniProt Q15139); assay: Inhibition of PRKD1 at 3 uM
[26] = biological target: LIM domain kinase 2 (Homo sapiens) (UniProt P53671); assay: Inhibition of LIMK2 at 3 uM
[27] = biological target: Calcium/calmodulin-dependent protein kinase type II subunit delta (Homo sapiens) (UniProt Q13557); assay: Inhibition of CAMK2D at 3 uM
[28] = biological target: Myosin-IIIa (Homo sapiens) (UniProt Q8NEV4); assay: Inhibition of MYO3A at 3 uM
[29] = biological target: STE20-like serine/threonine-protein kinase (Homo sapiens) (UniProt Q9H2G2); assay: Inhibition of SLK at 3 uM
[30] = biological target: Tyrosine-protein kinase HCK (Homo sapiens) (UniProt P08631); assay: Inhibition of HCK at 3 uM
[31] = biological target: Interferon-induced, double-stranded RNA-activated protein kinase (Homo sapiens) (UniProt P19525); assay: Inhibition of PRKR at 3 uM
[32] = biological target: Dual specificity tyrosine-phosphorylation-regulated kinase 1B (Homo sapiens) (UniProt Q9Y463); assay: Inhibition of DYRK1B at 3 uM
[33] = test system: eIF-2-alpha kinase GCN2 (Homo sapiens), Q9P2K8 [S808G]; assay: Inhibition of GCN2 Kin.Dom.2,S808G mutant at 3 uM
[34] = biological target: Activin receptor type-2A (Homo sapiens) (UniProt P27037); assay: Inhibition of ACVR2A at 3 uM
[35] = biological target: Histamine H1 receptor (Homo sapiens) (UniProt P35367); assay: Inhibition of human histamine H1 receptor at 3 uM
[36] = test system: Tyrosine-protein kinase ABL1 (Homo sapiens), P00519 [F317L]; assay: Inhibition of ABL1 F317L mutant at 3 uM
[37] = biological target: Endothelin receptor type B (Homo sapiens) (UniProt P24530); assay: Inhibition of human endothelin ETB receptor at 3 uM; how it was run: as §2
[38] = biological target: Cyclin-dependent kinase 15 (Homo sapiens) (UniProt Q96Q40); assay: Inhibition of PFTAIRE2 at 3 uM

5-hydroxytryptamine receptor 1A (Homo sapiens), sequence (P08908 whole entry): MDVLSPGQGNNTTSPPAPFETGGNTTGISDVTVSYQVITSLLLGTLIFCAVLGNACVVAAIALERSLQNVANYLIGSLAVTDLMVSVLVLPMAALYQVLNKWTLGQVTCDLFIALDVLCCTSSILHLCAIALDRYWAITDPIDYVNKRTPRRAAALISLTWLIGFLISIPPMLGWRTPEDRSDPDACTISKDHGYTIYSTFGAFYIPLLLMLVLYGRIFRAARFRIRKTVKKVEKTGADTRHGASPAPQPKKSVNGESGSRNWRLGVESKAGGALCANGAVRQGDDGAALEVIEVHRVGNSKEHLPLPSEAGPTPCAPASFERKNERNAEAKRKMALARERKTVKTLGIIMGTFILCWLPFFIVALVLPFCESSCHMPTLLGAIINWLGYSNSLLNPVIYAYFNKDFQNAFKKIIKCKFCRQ
Activin receptor type-2A (Homo sapiens), sequence (P27037 whole entry): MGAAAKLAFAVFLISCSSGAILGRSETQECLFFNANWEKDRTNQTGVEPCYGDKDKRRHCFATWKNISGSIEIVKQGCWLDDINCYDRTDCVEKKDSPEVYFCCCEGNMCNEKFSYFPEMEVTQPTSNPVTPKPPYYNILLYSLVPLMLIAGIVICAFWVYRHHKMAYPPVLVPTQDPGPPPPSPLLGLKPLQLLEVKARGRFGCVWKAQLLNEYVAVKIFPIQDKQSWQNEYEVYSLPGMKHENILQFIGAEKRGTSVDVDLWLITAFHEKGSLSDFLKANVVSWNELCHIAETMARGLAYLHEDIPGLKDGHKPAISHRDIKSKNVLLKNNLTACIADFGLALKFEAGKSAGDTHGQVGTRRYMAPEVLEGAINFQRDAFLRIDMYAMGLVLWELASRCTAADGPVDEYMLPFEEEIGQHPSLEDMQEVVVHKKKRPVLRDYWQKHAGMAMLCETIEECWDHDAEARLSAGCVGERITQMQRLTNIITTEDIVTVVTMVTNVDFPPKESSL
STE20-like serine/threonine-protein kinase (Homo sapiens), sequence (Q9H2G2 whole entry, looked up): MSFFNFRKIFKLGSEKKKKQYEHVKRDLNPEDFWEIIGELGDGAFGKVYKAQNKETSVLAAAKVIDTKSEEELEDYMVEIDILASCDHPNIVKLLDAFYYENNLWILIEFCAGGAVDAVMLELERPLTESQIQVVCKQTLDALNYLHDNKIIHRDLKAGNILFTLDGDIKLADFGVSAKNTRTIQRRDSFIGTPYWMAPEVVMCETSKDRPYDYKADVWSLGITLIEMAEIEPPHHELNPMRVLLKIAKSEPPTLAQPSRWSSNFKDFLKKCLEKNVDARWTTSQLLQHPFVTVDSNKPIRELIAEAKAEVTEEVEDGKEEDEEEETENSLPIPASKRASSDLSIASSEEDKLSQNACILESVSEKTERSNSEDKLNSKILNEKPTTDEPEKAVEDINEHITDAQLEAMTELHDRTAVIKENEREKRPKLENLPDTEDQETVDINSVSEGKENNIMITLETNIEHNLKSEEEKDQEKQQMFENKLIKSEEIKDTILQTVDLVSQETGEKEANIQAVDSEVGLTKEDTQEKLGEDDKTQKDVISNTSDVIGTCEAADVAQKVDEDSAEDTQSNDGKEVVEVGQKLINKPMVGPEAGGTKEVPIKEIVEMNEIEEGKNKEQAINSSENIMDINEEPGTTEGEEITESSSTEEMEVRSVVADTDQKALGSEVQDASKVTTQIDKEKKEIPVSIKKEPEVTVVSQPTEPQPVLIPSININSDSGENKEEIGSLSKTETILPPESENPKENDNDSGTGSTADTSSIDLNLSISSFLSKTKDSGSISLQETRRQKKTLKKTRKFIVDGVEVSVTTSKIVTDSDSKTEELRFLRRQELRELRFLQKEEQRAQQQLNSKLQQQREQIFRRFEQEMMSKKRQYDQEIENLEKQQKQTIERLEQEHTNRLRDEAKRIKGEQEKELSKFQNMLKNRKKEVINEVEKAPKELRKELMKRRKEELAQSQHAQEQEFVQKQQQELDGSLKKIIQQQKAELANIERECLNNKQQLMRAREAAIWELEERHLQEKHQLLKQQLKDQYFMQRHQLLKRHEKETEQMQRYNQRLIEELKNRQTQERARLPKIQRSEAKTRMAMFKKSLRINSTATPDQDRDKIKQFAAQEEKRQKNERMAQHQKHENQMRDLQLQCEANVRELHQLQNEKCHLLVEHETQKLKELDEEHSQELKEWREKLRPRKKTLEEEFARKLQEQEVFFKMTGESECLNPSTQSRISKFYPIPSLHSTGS
Mitogen-activated protein kinase 1 (Homo sapiens), sequence (P28482 whole entry): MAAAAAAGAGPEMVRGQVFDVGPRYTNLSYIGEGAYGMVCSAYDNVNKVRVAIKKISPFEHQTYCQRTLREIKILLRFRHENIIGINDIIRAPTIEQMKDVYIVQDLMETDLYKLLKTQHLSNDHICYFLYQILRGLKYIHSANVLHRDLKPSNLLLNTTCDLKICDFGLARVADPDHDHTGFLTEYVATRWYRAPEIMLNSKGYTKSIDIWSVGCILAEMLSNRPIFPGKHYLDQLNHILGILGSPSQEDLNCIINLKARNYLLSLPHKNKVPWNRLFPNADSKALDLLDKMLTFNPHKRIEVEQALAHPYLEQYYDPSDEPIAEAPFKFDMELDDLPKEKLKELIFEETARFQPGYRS
Cyclin-dependent kinase 9 (Homo sapiens), sequence (P50750 whole entry): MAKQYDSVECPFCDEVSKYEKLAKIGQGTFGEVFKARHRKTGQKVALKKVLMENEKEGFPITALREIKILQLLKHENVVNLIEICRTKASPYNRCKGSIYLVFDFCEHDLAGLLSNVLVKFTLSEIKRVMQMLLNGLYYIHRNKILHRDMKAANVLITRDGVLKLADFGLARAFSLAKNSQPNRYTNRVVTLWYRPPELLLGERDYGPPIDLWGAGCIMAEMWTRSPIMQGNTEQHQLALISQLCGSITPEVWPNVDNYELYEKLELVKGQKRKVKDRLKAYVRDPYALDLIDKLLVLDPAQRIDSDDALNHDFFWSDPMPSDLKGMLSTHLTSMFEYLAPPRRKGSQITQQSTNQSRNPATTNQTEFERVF
Dual specificity tyrosine-phosphorylation-regulated kinase 1B (Homo sapiens), sequence (Q9Y463 whole entry, looked up): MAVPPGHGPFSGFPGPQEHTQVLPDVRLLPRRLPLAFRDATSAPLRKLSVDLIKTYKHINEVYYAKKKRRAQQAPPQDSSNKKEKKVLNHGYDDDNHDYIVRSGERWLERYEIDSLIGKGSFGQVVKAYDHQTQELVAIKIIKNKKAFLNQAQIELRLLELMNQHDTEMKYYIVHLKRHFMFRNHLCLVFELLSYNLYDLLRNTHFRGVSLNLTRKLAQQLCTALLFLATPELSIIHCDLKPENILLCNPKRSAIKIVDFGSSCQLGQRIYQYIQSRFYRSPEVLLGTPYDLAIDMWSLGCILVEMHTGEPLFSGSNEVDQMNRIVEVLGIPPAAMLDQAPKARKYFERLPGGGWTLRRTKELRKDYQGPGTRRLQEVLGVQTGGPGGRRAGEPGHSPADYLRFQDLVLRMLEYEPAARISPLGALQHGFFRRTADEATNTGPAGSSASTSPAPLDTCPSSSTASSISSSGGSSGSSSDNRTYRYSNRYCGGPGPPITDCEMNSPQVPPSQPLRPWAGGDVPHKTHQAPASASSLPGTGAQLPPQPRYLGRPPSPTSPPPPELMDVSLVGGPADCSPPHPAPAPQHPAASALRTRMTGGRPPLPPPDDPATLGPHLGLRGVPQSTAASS
Tyrosine-protein kinase receptor TYRO3 (Homo sapiens), sequence (Q06418 whole entry): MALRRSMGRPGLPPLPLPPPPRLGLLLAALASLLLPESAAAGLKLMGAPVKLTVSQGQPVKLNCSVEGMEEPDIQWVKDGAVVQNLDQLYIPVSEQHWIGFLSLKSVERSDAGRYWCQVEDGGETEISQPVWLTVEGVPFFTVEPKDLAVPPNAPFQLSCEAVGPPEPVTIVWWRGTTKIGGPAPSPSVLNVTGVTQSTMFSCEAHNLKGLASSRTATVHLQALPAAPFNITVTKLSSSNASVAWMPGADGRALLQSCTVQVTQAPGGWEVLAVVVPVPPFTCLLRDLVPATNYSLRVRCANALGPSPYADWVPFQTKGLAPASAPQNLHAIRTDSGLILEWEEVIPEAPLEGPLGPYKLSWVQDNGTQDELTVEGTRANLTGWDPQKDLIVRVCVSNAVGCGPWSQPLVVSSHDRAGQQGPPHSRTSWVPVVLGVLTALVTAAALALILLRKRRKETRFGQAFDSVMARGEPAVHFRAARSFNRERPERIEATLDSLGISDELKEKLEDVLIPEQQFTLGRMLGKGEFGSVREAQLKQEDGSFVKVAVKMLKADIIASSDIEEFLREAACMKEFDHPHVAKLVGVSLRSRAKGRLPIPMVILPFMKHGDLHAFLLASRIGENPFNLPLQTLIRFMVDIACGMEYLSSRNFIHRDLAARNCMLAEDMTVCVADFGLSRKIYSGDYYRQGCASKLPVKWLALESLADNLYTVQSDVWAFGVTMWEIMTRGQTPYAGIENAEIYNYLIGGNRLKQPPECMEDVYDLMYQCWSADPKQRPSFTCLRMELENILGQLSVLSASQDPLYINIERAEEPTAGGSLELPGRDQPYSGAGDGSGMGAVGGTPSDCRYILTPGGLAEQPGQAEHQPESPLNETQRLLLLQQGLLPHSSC
Serine/threonine-protein kinase pim-2 (Homo sapiens), sequence (Q9P1W9 whole entry, looked up, canonical isoform): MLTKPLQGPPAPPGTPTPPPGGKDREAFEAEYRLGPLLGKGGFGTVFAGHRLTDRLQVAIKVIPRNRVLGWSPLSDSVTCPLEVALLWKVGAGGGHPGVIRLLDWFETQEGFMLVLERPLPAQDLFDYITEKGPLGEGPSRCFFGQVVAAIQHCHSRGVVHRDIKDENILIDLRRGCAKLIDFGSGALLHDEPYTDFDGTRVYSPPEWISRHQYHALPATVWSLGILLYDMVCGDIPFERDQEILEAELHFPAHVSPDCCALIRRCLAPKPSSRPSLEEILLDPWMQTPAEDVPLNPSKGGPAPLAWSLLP

**Q.** Which inhibition [1] does the source give for CN(C)CCOc1cc(-c2cn[nH]c2)ccc1NC(=O)C1COc2ccccc2O1 (stereo not drawn) [SR-3677] here?
**A.** 76%

**Q.** And the inhibition [2]?
**A.** < 10%

**Q.** And the inhibition [3]?
**A.** < 10%

**Q.** What about the inhibition [4] of the same molecule?
**A.** < 10%

**Q.** And the inhibition [5]?
**A.** < 10%

**Q.** What about the inhibition [6] of the same molecule?
**A.** < 10%

**Q.** And the inhibition [7]?
**A.** < 10%

**Q.** What about the inhibition [8] of the same molecule?
**A.** < 10%

**Q.** And the inhibition [9]?
**A.** < 10%

**Q.** And the inhibition [10]?
**A.** < 10%

**Q.** What about the inhibition [11] of the same molecule?
**A.** 6%

**Q.** What about the inhibition [12] of the same molecule?
**A.** < 10%

**Q.** And the inhibition [13]?
**A.** < 10%

**Q.** And the inhibition [14]?
**A.** 12%

**Q.** And the inhibition [15]?
**A.** < 10%

**Q.** And the inhibition [16]?
**A.** < 10%

**Q.** And the inhibition at 10 µM [17]?
**A.** 46%

**Q.** And the inhibition [18]?
**A.** < 10%

**Q.** And the inhibition [19]?
**A.** < 10%

**Q.** And the inhibition [20]?
**A.** < 10%

**Q.** And the inhibition [21]?
**A.** 0%

**Q.** What about the inhibition [22] of the same molecule?
**A.** < 10%

**Q.** What about the inhibition [23] of the same molecule?
**A.** < 10%

**Q.** What about the inhibition [24] of the same molecule?
**A.** < 10%

**Q.** And the inhibition [25]?
**A.** < 10%

**Q.** What about the inhibition [26] of the same molecule?
**A.** < 10%

**Q.** And the inhibition [27]?
**A.** < 10%

**Q.** What about the inhibition [28] of the same molecule?
**A.** < 10%

**Q.** And the inhibition [29]?
**A.** < 10%

**Q.** And the inhibition [30]?
**A.** < 10%

**Q.** And the inhibition [31]?
**A.** < 10%

**Q.** What about the inhibition [32] of the same molecule?
**A.** < 10%

**Q.** And the inhibition [33]?
**A.** < 10%

**Q.** What about the inhibition [34] of the same molecule?
**A.** < 10%

**Q.** And the inhibition [35]?
**A.** 7%

**Q.** And the inhibition [36]?
**A.** < 10%

**Q.** What about the inhibition [37] of the same molecule?
**A.** -1%

**Q.** And the inhibition [38]?
**A.** < 10%
